From PubChem BioAssay
A selection: hits, their analogues and other compounds. The true share with any hit is near 2.3%.
HIF act = HIF pathway transcriptional activation | U2OS HRE-luciferase reporter, luminescence; normalized: DMSO 0%, desferrioxamine 100% | activation, % at 7.5 µM (by protocol) | 300,000 tested, 0.32% active | AID 1910;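 active = mean activation of at least 10% of the iron chelator positive control signal, with at least half of replicates also reaching 10%; inconclusive = mean and replicate majority disagree about reaching 10%; inactive = mean and most replicates under 10%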
KLF5 inhibitor = inhibitors of KLF5 expression; DLD-1 KLF5 promoter-luciferase reporter, luminescence; inhibition, % at 5 µM; 290,000 tested, 0.23% active; AID 1700;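 active = inhibition above a per-plate limit of that plate's mean compound inhibition plus 3 SD, cut at about 60% in these data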;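 note: 0% = DMSO wells and 100% = LY294002 at 200 µM; higher means less KLF5 promoter-driven luciferase light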
Beta cell apopt = beta cell apoptosis inhibition; INS-1E cytokine-induced death, ATP luminescence, 48 h; percent of positive-control rescue, neutral wells zero; protection from apoptosis, % (concentration not given with the values); 300,000 tested, 0.8% active;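 active = Every replicate reaches about 75%, or at least half do and their mean reaches it too, limit read from the data; inconclusive = At least half of replicates reach the limit but their mean does not; inactive = Under half of replicates reach the limit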;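 note: 0% = cytokine-treated negative control wells and 100% = positive control rescue; higher means more ATP so stronger rescue from cytokine killing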
T cruzi inh = T. cruzi replication inhibition | T. cruzi beta-gal in NIH3T3, luminescence, 90 h | inhibition, % (concentration not given with the values) | 300,000 tested, 1.4% active;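 active = mean inhibition across valid replicates above about 55%, limit read from the data; inconclusive = mean below that limit but half or more replicates reach it; inactive = mean below it, under half of replicates reach it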;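 note: signal also drops with host cell toxicity which is not excluded here; 0% = plate median of DMSO wells and 100% = zero luminescence signal; higher percent means less beta-gal luminescence so fewer parasites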
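System: Mouse NIH/3T3 fibroblasts infected with β-gal-expressing T. cruzi Tulahuen C4 | Quantity: NIH/3T3 cells, 5,000 per well | Reagent: 5000 reporter trypomastigotes per well | Dosing: Compound pinned at 50 nL/well, DMSO | Schedule: 3 h host attachment, then at least 90 h co-culture | Detection: GalScreen luminescence, 60 min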
A1 inh = inhibitors of the anti-apoptotic protein A1, read as caspase activation. MEF A1-2A-BIM cells, Caspase-Glo 3/7 luminescence, 3 h; percent of clofoctol response, vehicle zero. caspase activation, % (concentration not given with the values). 330,000 tested, 0.066% active. AID 2462;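 active = over half of replicate activation scores above 10%, or exactly half above 10 with the replicate mean above 10; inconclusive = replicate mean below 10 yet half the replicates above 10; inactive = over half of replicates below 10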
The depositor's hits bear a star; ? = inconclusive; . = no result shown.

SMILES	HIF act	KLF5 inhibitor	Beta cell apopt	T cruzi inh	A1 inh
Cc1ccc(/C=N/NC(=O)CN2CCN(S(=O)(=O)c3ccc(Br)cc3)CC2)s1	1	5	-3	-17	0
OC1CCN(Cc2ccc(OCc3ccccc3)cc2)CC1	2	-128	2	61*	2
CN1CCN(S(=O)(=O)c2cccc(C(=O)N(Cc3ccccc3)c3ccccc3)c2)CC1	0	12	-4	16	-1
CCN(CC)CCNCc1cc(Br)ccc1OCC(=O)NCc1ccccc1	0	-17	3	16	1
COCCn1nnnc1C(c1ccccn1)N1CCN(c2cc(Cl)ccc2C)CC1 (centres undefined)	0	11	3	-3	0
Cc1ccc([N+](=O)[O-])cc1N=C1C(=O)Nc2ccccc21	-5	-4	1	-5	1
CCC1=NN(C(=O)c2ccccc2O)C(O)(c2ccccc2)C1 (centres undefined)	0	-12	87*	-16	-2
Cc1ccc(NC(=O)CN2C(=O)CSc3ccc(S(=O)(=O)N4CCCCC4)cc32)cc1	0	-13	-5	-5	2
O=S(=O)(c1ccc(F)cc1)c1nc(-c2ccccc2F)oc1N1CCCCC1	0	-9	1	71*	0
COc1ccc(CNC(=O)[C@@H](C)NC(=O)C2CCN(C(=O)[C@@H](N)CCSC)CC2)cc1	0	-2	-5	-13	0
Cc1ccc[n+](C(C)C(=O)c2ccc(Cl)cc2)c1 (centres undefined)	-1	-14	-4	-11	0
CC(CCc1ccccc1)NC(=O)c1ccc(NC(=O)c2cccc(Br)c2)cc1 (centres undefined)	-1	6	8	70*	0
CCn1cc(CN2CCCC(C(=O)Nc3ccc(-c4cscn4)cc3)C2)cn1 (centres undefined)	2	-41	0	44	0
O=C(Cn1ncc2c3ccccc3n(Cc3ccccc3F)c2c1=O)NCCCN1CCCC1=O	0	-23	1	23	0
CC(C)(C)n1nnnc1C(c1ccc(F)cc1)N(Cc1ccc(F)cc1)Cc1ccco1 (centres undefined)	0	10	77*	34	0
CCOc1ccc2nc(N(CCN(CC)CC)C(=O)c3ccc([N+](=O)[O-])cc3)sc2c1	0	-25	-11	55*	2
C=CCc1ccccc1Oc1cc(F)nc(N)n1	1	-25	-7	-6	-1
CC1(C)CC[C@]2(CO)[C@@H](O)C[C@]3(C)C(=CCC4[C@@]5(C)CC[C@H](O)C(C)(C)C5CC[C@]43C)[C@@H]2C1 (some centres undefined)	0	.	11	43	-1
CCC(=O)N1CCN(c2ccc(NC(=O)c3cc4ccccc4o3)cc2Cl)CC1	1	-2	32	5	-2
COc1ccc(CCNc2ncnc3c2oc2ccccc23)cc1OC	0	1	107*	-21	-2
Cn1cccc1-c1cc(C(=O)N/N=C/c2ccccc2Cl)[nH]n1	0	-143	3	-7	1
Cc1cc(C)cc(N=Cc2ccc([N+](=O)[O-])s2)c1	0	7	-2	37	0
COc1ccc(-c2cc(C(=O)N3CCOCC3)c3ccccc3n2)cc1OC	-2	.	-6	-5	0
Cc1nn(Cc2ccc(Cl)cc2Cl)c(C)c1NC(=O)c1ccc(COc2cc(Cl)ccc2Cl)o1	1	-36	7	59*	-1
O=C(Nc1ccc(CSc2ccccc2)cc1)c1ccco1	3	-98	-1	3	-7
SMILES	HIF act	KLF5 inhibitor	Beta cell apopt	T cruzi inh	A1 inh
CC1=C(C(=O)Nc2ccccc2)C(c2ccc(C)cc2)N=C(Nc2nc3ccccc3o2)N1 (centres undefined)	-4	-14	32	57*	2
Cc1ccc(-c2[nH]ncc2CN2CCN(C(=O)c3cccs3)CC2)cc1C	0	-30	-6	30	0
CC1C/C(=C/c2ccccn2)C(=O)/C(=C/c2ccccn2)C1 (centres undefined)	-1	-16	-12	58*	0
NC(=S)N/N=C\c1ccccc1OCc1ccccc1	0	-16	2	55*	2
COc1ccc(-c2csc(NC(=O)c3ccccc3NS(=O)(=O)c3ccc(F)c(F)c3)n2)cc1	1	78*	87*	35	-1
CC1C(c2ccccc2)N(C)C(c2ccccc2)CC1(O)c1ccc(F)cc1 (centres undefined)	0	-3	0	58*	0
COc1cc(C(=O)Nc2nc(-c3ccc(C)cc3)cs2)ccc1OCC(=O)N1CCOCC1	0	0	7	55*	1
Cc1ccc(Nc2nc(N)nc(CCl)n2)c(C)c1	1	-15	-3	57*	2
Cc1nc2scc(-c3ccccc3)c2c(=O)n1N=C1C=CC(=O)C=C1	0	-26	.	67*	.
CC1=C(C(=O)c2ccccc2)C(c2cn(-c3ccccc3)nc2-c2ccc(Cl)cc2)NC(=S)N1 (centres undefined)	0	-29	-1	60*	1
CCc1ccc(N=c2c([N+](=O)[O-])nn(-c3ccccc3)n2O)cc1	0	-17	-5	56*	0
C=C[C@H](CC(C)C)N(Cc1ccccc1)S(=O)(=O)N(Cc1ccccc1)[C@@H](C=C)CC(C)C	.	.	84*	.	0
O=C(NCc1ccccc1)c1onc(CSc2ccccc2)c1C(=O)NCC1CC1	-1	.	73	58*	-1
O=C(Nc1ccnn1C1CCN(CCCc2ccccc2)CC1)c1ccccc1Cl	0	-29	-1	13	1
CN(C)CCNC(=O)c1cc2sc3ccccc3c2s1	1	-45	-4	59*	0
O=[N+]([O-])c1ccc(/C=N/n2c(CO)nc3ccccc32)s1	0	4	81*	67*	1
CCN1CCN(CCNC(=O)c2ccc(/C=C3\Sc4ccccc4N(Cc4ccccc4F)C3=O)cc2)CC1	0	-55	4	60*	-1
Cc1ccc(CNS(=O)(=O)c2c(C(=O)N3CCCCC3)c(C)n(C)c2C)o1	0	2	-2	-4	1
Cc1cc(N2CCC(C)CC2)nc(NCc2ccccc2)n1	0	-17	101*	52	0
COc1cc2c(cc1OC)CN(C(=O)c1ccc(Cl)c(S(=O)(=O)N3CCCC3)c1)CC2	.	.	0	.	-2
CCC(=O)NC(c1ccco1)c1cc(Cl)c2cccnc2c1OC (centres undefined)	.	.	-2	.	1
Cc1[nH]n(-c2ccccc2)c(=O)c1N=Nc1cccc([N+](=O)[O-])c1	1	-25	-2	61*	1
